# Assays:
# Type in all cases: functional
# [1] = system: RXF 393; assay: Growth inhibition of human RXF393 cells incubated for 48 hrs by sulforhodamine B assay; details: RXF 393, 48 h
# Method in brief: (§1)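 NCI 60 human tumour cell line panel, five-dose study at 0.01, 0.1, 1, 10 and 100 µM, 48 h incubation. Sulforhodamine B protein-binding dye end point. GI50 (50% decrease in net cell growth), TGI (total growth inhibition) and LC50 (net 50% loss of initial cells) read from log concentration versus % growth inhibition curves.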
# [2] = system: SK-MEL-28; assay: Growth inhibition of human SK-MEL-28 cells incubated for 48 hrs by sulforhodamine B assay; details: SK-MEL-28, 48 h; method in brief: as §1
# [3] = system: HCC 2998; assay: Growth inhibition of human HCC2998 cells incubated for 48 hrs by sulforhodamine B assay; details: HCC 2998, 48 h
# Method in brief: (§2)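 NCI-60 five-dose screen at 0.01, 0.1, 1, 10 and 100 µM, 48 h incubation, sulforhodamine B end point. GI50 (50% decrease in net growth), TGI (total growth inhibition) and LC50 (net 50% loss of initial cells) taken from log concentration versus % growth inhibition curves.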
# [4] = system: U-251; assay: Growth inhibition of human U251 cells incubated for 48 hrs by sulforhodamine B assay; details: U-251, 48 h; method in brief: as §1
# [5] = system: COLO 205; assay: Growth inhibition of human COLO205 cells incubated for 48 hrs by sulforhodamine B assay; details: COLO 205, 48 h; method in brief: as §2
# [6] = system: OVCAR-4; assay: Growth inhibition of human OVCAR4 cells incubated for 48 hrs by sulforhodamine B assay; details: OVCAR-4, 48 h; method in brief: as §2
# [7] = system: LOX IMVI; assay: Growth inhibition of human LOXIMVI cells incubated for 48 hrs by sulforhodamine B assay; method in brief: as §2
# [8] = system: Hs-578T; assay: Growth inhibition of human Hs 578T cells incubated for 48 hrs by sulforhodamine B assay; method in brief: as §2
# [9] = system: A498; assay: Growth inhibition of human A498 cells incubated for 48 hrs by sulforhodamine B assay; details: A498, 48 h; method in brief: as §2
# [10] = system: OVCAR-8; assay: Growth inhibition of human OVCAR8 cells incubated for 48 hrs by sulforhodamine B assay; details: OVCAR-8, 48 h; method in brief: as §2
# [11] = system: SK-MEL-2; assay: Growth inhibition of human SK-MEL-2 cells incubated for 48 hrs by sulforhodamine B assay; details: SK-MEL-2, 48 h; method in brief: as §1
# [12] = system: T47D; assay: Growth inhibition of human T47D cells incubated for 48 hrs by sulforhodamine B assay; method in brief: as §1
# [13] = system: K562; assay: Growth inhibition of human K562 cells incubated for 48 hrs by sulforhodamine B assay; details: K562, 48 h; method in brief: as §2
# [14] = system: SNB-19; assay: Growth inhibition of human SNB19 cells incubated for 48 hrs by sulforhodamine B assay; details: SNB-19, 48 h; method in brief: as §1
# [15] = system: M14; assay: Growth inhibition of human M14 cells incubated for 48 hrs by sulforhodamine B assay; details: M14, 48 h; method in brief: as §2
# [16] = system: SK-MEL-5; assay: Growth inhibition of human SK-MEL-5 cells incubated for 48 hrs by sulforhodamine B assay; details: SK-MEL-5, 48 h; method in brief: as §1
# [17] = system: 786-0; assay: Growth inhibition of human 786-0 cells incubated for 48 hrs by sulforhodamine B assay; details: 786-0, 48 h; method in brief: as §2
# [18] = system: ACHN; assay: Growth inhibition of human ACHN cells incubated for 48 hrs by sulforhodamine B assay; method in brief: as §2
# [19] = system: HT-29; assay: Growth inhibition of human HT-29 cells incubated for 48 hrs by sulforhodamine B assay; details: HT-29, 48 h; method in brief: as §2
# [20] = system: OVCAR-5; assay: Growth inhibition of human OVCAR5 cells incubated for 48 hrs by sulforhodamine B assay; details: OVCAR-5, 48 h; method in brief: as §2
# [21] = system: SNB-19; assay: Anticancer activity against human SNB19 cells assessed as cell growth at 10 uM after 48 hrs by sulforhodamine B assay relative to control; details: SNB-19, 48 h, read-out: Activity
# Method in brief: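 Single-dose NCI-60 panel screen: compound added at 10 µM and the culture incubated 48 h. The end point was read by protein staining with sulforhodamine B. The value is percent growth of treated cells relative to untreated control cells, reported as a mean graph across the panel.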
# [22] = system: MCF7; assay: Growth inhibition of human MCF7 cells incubated for 48 hrs by sulforhodamine B assay; details: MCF7, 48 h; method in brief: as §2
# [23] = system: SF-268; assay: Growth inhibition of human SF268 cells incubated for 48 hrs by sulforhodamine B assay; details: SF-268, 48 h; method in brief: as §1
# [24] = system: HCT-116; assay: Growth inhibition of human HCT116 cells incubated for 48 hrs by sulforhodamine B assay; details: HCT-116, 48 h; method in brief: as §2
# [25] = system: NCI-H522; assay: Growth inhibition of human NCI-H522 cells incubated for 48 hrs by sulforhodamine B assay; details: NCI-H522, 48 h; method in brief: as §2
# [26] = system: OVCAR-3; assay: Growth inhibition of human OVCAR3 cells incubated for 48 hrs by sulforhodamine B assay; details: OVCAR-3, 48 h; method in brief: as §2
# [27] = system: SNB-75; assay: Growth inhibition of human SNB75 cells incubated for 48 hrs by sulforhodamine B assay; details: SNB-75, 48 h; method in brief: as §1
# [28] = system: BT-549; assay: Growth inhibition of human BT549 cells incubated for 48 hrs by sulforhodamine B assay; details: BT-549, 48 h; method in brief: as §2
# [29] = system: NCI-H322M; assay: Growth inhibition of human NCI-H322M cells incubated for 48 hrs by sulforhodamine B assay; method in brief: as §2
# [30] = read-out: LC50 (the source's name)
compound,measurement,setting,value
C=C1CC[C@@H]2[C@](C)(COC(C)=O)[C@H](OC(C)=O)CC[C@@]2(C)[C@H]1CC(Nc1ccc(S(=O)(=O)Nc2nccs2)cc1)C1=CCOC1=O (stereo not given in full),GI50,[1],2360 nM
same,TGI,[1],4.74 µM
same,CC50,[1]; [30],9.53 µM
same,GI50,[2],3.95 µM
same,LC50 (50% net cell kill),[2],41.8 µM
same,TGI,[2],15.1 µM
same,GI50,[3],7.78 µM
same,TGI,[3],21.3 µM
same,CC50,[3]; [30],50.3 µM
same,GI50,[4],1860 nM
same,TGI,[4],3.5 µM
same,CC50,[4]; [30],6.57 µM
same,GI50,[5],3.14 µM
same,TGI,[5],10.5 µM
same,CC50,[5]; [30],48.9 µM
same,GI50,[6],4.53 µM
same,LC50,[6],43.9 µM
same,TGI,[6],17.7 µM
same,GI50,[7],1590 nM
same,TGI,[7],3.31 µM
same,CC50,[7]; [30],6.92 µM
same,GI50,[8],10.8 µM
same,LC50,[8],> 100 µM
same,TGI,[8],60.4 µM
same,GI50,[9],18.2 µM
same,LC50 (concentration giving net 50% loss of initial cells),[9],58.5 µM
same,TGI,[9],32.6 µM
same,GI50,[10],3.14 µM
same,TGI,[10],10.8 µM
same,CC50,[10]; [30],47.7 µM
same,GI50,[11],10.6 µM
same,TGI,[11],24.3 µM
same,CC50,[11]; [30],56.1 µM
same,GI50,[12],3.39 µM
same,TGI,[12],20.8 µM
same,CC50,[12]; [30],> 100 µM
same,GI50,[13],3.6 µM
same,TGI,[13],29 µM
same,CC50,[13]; [30],> 100 µM
same,GI50,[14],4.36 µM
same,TGI,[14],16.1 µM
same,CC50,[14]; [30],46 µM
same,GI50,[15],2830 nM
same,TGI,[15],10.5 µM
same,CC50,[15]; [30],42.2 µM
same,GI50,[16],4.79 µM
same,TGI,[16],17.1 µM
same,CC50,[16]; [30],41.3 µM
same,GI50,[17],2540 nM
same,LC50 (concentration giving net 50% loss of initial cells),[17],23.6 µM
same,TGI,[17],6.74 µM
same,GI50,[18],5.99 µM
same,TGI,[18],18.9 µM
same,CC50,[18]; [30],45 µM
same,GI50,[19],2170 nM
same,TGI,[19],4.7 µM
same,CC50,[19]; [30],15.8 µM
same,GI50,[20],4.82 µM
same,LC50 (concentration causing net 50% loss of initial cells),[20],46.9 µM
same,TGI,[20],17.6 µM
same,growth at 10 µM,[21],49.1%
same,GI50,[22],2590 nM
same,TGI,[22],13.6 µM
same,CC50,[22]; [30],> 100 µM
same,GI50,[23],11.3 µM
same,TGI,[23],25.9 µM
same,CC50,[23]; [30],59.1 µM
same,GI50,[24],1750 nM
same,TGI,[24],3.75 µM
same,CC50,[24]; [30],8 µM
same,GI50,[25],1720 nM
same,TGI,[25],4.32 µM
same,CC50,[25]; [30],21.2 µM
same,GI50,[26],1880 nM
same,TGI,[26],3.64 µM
same,CC50,[26]; [30],7.06 µM
same,GI50,[27],2830 nM
same,TGI,[27],15.6 µM
same,CC50,[27]; [30],39.5 µM
same,GI50,[28],2430 nM
same,TGI,[28],6.5 µM
same,CC50,[28]; [30],23.1 µM
same,GI50,[29],12 µM
same,TGI,[29],24.9 µM
same,CC50,[29]; [30],51.6 µM

# From ChEMBL document CHEMBL4033712, “Synthesis and biological evaluation of new C-12(α/β)-(N-) sulfamoyl-phenylamino-14-deoxy-andrographolide derivatives as potent anti-cancer agents” (Bioorg Med Chem Lett, 2017)
